NR2E3 ag-1 = activates human photoreceptor nuclear receptor NR2E3 | GST-NR2E3/biotin-RetCOR TR-FRET, 1536-well | 320,000 compounds, 0.12% hits | inhibition of corepressor binding, % at 4.78 µM;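 active = percent inhibition above the cutoff of mean plus 3 SD of all tested compounds, set per screening campaign, cut at about 20% in these data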;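 note: 0% = DMSO wells and 100% = biotin wells as full block of FRET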
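System: GST-tagged NR2E3 plus biotinylated RetCOR corepressor; Amount: 1.35 nM GST-tagged NR2E3 final; Dosing: single nominal compound dose of 4.8 µM; Schedule: 5 h incubation at 4 °C; Technique: TR-FRET with europium anti-GST and streptavidin-D2, 340 nm excitation; Controls: biotin wells as high control, 0.6% DMSO wells as low control.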
Neddylation inh = blocks human cullin neddylation | P61081+Q13564 | TR-FRET cullin neddylation, biochemical | calls only at 25 µM | 360,000 compounds, 0.58% hits | AID 651699; in the data active = inhibition above about 36%
Target sequence (P61081 whole entry, looked up): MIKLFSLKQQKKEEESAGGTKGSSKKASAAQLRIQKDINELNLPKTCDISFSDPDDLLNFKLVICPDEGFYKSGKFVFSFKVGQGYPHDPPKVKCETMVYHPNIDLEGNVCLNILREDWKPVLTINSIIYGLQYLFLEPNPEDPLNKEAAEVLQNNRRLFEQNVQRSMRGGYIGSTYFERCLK
Target sequence (Q13564 whole entry, looked up): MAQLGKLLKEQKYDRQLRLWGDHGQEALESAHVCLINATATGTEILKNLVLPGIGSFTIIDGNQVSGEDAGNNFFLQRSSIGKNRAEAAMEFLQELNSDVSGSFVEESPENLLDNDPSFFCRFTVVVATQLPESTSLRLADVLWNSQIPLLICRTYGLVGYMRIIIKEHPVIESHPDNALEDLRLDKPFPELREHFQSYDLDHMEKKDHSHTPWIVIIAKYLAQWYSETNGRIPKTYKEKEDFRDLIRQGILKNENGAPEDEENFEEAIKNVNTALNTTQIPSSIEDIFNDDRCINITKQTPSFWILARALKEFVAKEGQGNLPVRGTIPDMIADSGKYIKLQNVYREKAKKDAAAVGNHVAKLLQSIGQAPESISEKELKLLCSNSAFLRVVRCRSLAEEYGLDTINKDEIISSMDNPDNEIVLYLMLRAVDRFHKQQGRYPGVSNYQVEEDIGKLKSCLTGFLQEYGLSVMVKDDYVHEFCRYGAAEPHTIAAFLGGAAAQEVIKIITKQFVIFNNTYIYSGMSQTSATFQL
NR1D1 modulator = Rev-erb alpha (human) modulation | P20393 | Rev-erbα–FITC-DNA binding, fluorescence polarization, 90 min | activity, % at 10 µM | 370,000 compounds, 0.79% hits;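 active = activity above about 14%, limit read from the data; passing the limit was not always enough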;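 note: 0% = DMSO wells with 35 nM protein and 100% = DMSO wells with 750 nM protein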
PG9 binder = binds the HIV-1 gp120 antibody PG9; 360,000 compounds, 0.43% hits; TR-FRET gp120-PG9 antibody binding; inhibition, % at 6.7 µM; in the data active = inhibition above about 8.5%
NR2E3 ag-2 = activates human NR2E3 receptor; CHO-S Gal4-NCOR/VP16-NR2E3 two-hybrid, luciferase; inhibition of corepressor binding, % at 3.98 µM; 360,000 compounds, 0.35% hits; Q9Y5X4;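 active = inhibition above the mean of all tested compounds plus 3 SD, cut at about 70% in these data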;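 note: 0% = DMSO with NR2E3 transfected cells and 100% = cells lacking NR2E3 construct; higher means lower luciferase signal from less NR2E3 corepressor binding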
NR2E3 ag confirm = NR2E3 agonism confirmed in two-hybrid assay; CHO-S mammalian two-hybrid NR2E3-NCOR, luciferase luminescence; inhibition, % at 3.98 µM; 2,300 compounds, 51% hits; shares compounds with NR2E3 ag-2;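 active = average inhibition above a cutoff equal to the mean inhibition of all tested compounds plus one SD, cut at about 70% in these data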;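 note: 0% = DMSO in NR2E3 cells and 100% = DMSO in cells lacking NR2E3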
VP16 counter = GAL4-VP16 reporter inhibition in NR2E3 agonist counterscreen. shares compounds with NR2E3 ag-2. CHO-S GAL4-VP16 luciferase reporter, luminescence. inhibition, % at 3.98 µM. 2,300 compounds, 29% hits. AID 624379;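 active = mean inhibition above a cutoff equal to the average over all tested compounds plus one standard deviation, cut at about 70% in these data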;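 note: luciferase from a UAS reporter driven by GAL4-VP16 transactivation; 0% = DMSO with VP16-transfected cells and 100% = DMSO with cells lacking VP16; higher means less reporter light so more repression of VP16 activity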
Numbers without * were called inactive; i = inactive; . = not tested or not shown. An excerpt weighted towards active compounds, which were near 2% of everything screened.

SMILES | NR2E3 ag-1 | Neddylation inh | NR1D1 modulator | PG9 binder | NR2E3 ag-2 | NR2E3 ag confirm | VP16 counter
Cc1cc(C(=O)COC(=O)c2ccccc2O)c(C)n1Cc1cccs1 | -2 | i | 3 | -2 | 91* | 80* | 71*
CN(C)CCN1CCN(C2CN(Cc3cn(Cc4ccccc4)nn3)S(=O)(=O)C2)CC1 (centres undefined) | . | i | 2 | 1 | 13 | . | .
C#Cc1cccc(Nc2nc(NCCOC)nc3ccsc23)c1 | . | i | 10 | 2 | 27 | . | .
Cc1cc(/C=N/n2cnnc2)c(C)n1-c1ccc(OCc2ccccc2F)cc1 | 4 | i | 1 | -1 | 66 | 96* | 79*
Cc1ccnc2c1ccc1cccnc12 | . | i | 1 | 1 | 74* | 17 | -11
CC(C)(C)C(=O)Nc1ccc(N=Nc2ccccc2)cc1 | 1 | i | 4 | 0 | 56 | 26 | -23
CC(C)(C)OC(=O)NCCCCCc1cn([C@@H](CO)C(=O)NCCCCCCCCCCC(=O)N2CCN(C(=O)OC(C)(C)C)CC2)nn1 | 3 | i | 0 | 2 | 66 | 83* | 74*
CCOC(=O)CSc1nc(-c2ccncc2)ccc1C#N | 4 | i | -3 | -1 | -134 | . | .
CSCCC(NC(=O)c1ccccc1Br)C(=O)NNC(=O)C1COc2ccccc2O1 (centres undefined) | . | i | 1 | 0 | 3 | . | .
CCCCCCCCN1C(=O)[C@@H](CC(=O)N2CCN(C(=O)C3CC3)CC2)C[C@@]2(C(=O)OC)C1=C[C@H](C1CCCC1)O[C@@H]2C | . | . | 5 | 0 | . | . | .
CC1(C(=O)NCC2CC2)Cc2c(-c3ccccc3)ccnc2O1 (centres undefined) | . | i | 3 | 0 | 14 | . | .
O=C(NCc1cccc(C(F)(F)F)c1)c1[nH]c(C(F)(F)F)nc1-c1ccccc1 | . | i | . | . | 91* | 59 | 27
COc1ccc2c(c1)CCCN2C(=O)C1CCCN(S(=O)(=O)c2cccc3cccnc23)C1 (centres undefined) | . | . | -3 | . | . | . | .
Cc1cc(N2CCN(c3ccccc3)CC2)nc(-n2nc(C)cc2C)n1 | -2 | i | 2 | 3 | 82* | -13 | 12
COc1ccc(NC(=O)C2Cc3c(-c4ccc5c(c4)OCO5)ccnc3O2)cc1OC (centres undefined) | . | . | -2 | 1 | 84* | 91* | 73*
CN(CC(=O)Nc1ccc(F)cc1)C(=O)Cn1nnc(-c2ccccc2)n1 | -1 | i | -8 | 0 | -6 | . | .
CC1CCCN(c2ncnc3c2cnn3-c2ccc(Cl)cc2)C1 (centres undefined) | 1 | i | 0 | 1 | 92* | 83* | 69
CCOC(=O)[C@](C)(N)Cc1ccc(O)c(O)c1 | . | . | -4 | . | . | . | .
Cc1[nH]ccc(=O)c1OCc1ccccc1 | 6 | i | -2 | 0 | -4 | . | .
Cc1cc2c(cc1C)NC(=O)C(C)CN2 (centres undefined) | . | i | -2 | -4 | -148 | . | .
Cc1onc(-c2ccccc2Cl)c1C(=O)Nc1nc2c(s1)CCCC2 | 5 | i | -3 | -1 | 82* | 86* | -41
CSc1nnc(NC(=O)c2nc(S(=O)(=O)Cc3cccc(C)c3)ncc2Cl)s1 | 7 | i | -1 | 0 | 49 | 47 | 10
CCCCn1c2nc3ccccc3nc2c2c(=O)n(CCC(C)C)cnc21 | 3 | i | 5 | -1 | -15 | . | .
c1ccc(CCNc2ccnc3cc4ccccc4cc23)cc1 | . | . | 6 | -13 | 93* | 97* | 82*
CCOC(=O)CNC(=O)CSc1nc(C)cc(C)c1C#N | 2 | i | -6 | -1 | 2 | . | .
SMILES | NR2E3 ag-1 | Neddylation inh | NR1D1 modulator | PG9 binder | NR2E3 ag-2 | NR2E3 ag confirm | VP16 counter
Cc1cc(C(=O)O[C@@H]2CCC[C@]3(C(=O)N(Cc4ccccc4)c4ccccc43)[C@H]2NC(=O)CCc2ccccc2)no1 | . | . | 7 | . | . | . | .
Cc1cc(C)c(S(=O)(=O)N2CCN(c3ccccn3)CC2)c(C)c1 | . | i | -2 | 0 | -1 | . | .
CN(CC(=O)Nc1cccc(Cl)c1)S(=O)(=O)/C=C/c1ccccc1 | . | i | 4 | -1 | 15 | . | .
Cc1ccc(S(=O)(=O)/N=C2\C=C(Nc3ccc(O)cc3)C(=O)c3ccccc32)cc1 | . | i | . | . | 102* | 100* | 99*
Oc1ccc(O)c(C=NNC(=S)NC2CC3CC2C2C=CCC32)c1 (centres undefined) | . | i | -1 | 0 | 53 | -18 | -34
O=S(c1cc(Cl)cc(Cl)c1O)c1cc(Cl)cc(Cl)c1O | . | i | -1 | 0 | 84* | 99* | 78*
c1ccc(CN2CCC(N3CCC(N4CCCCCC4)CC3)CC2)cc1 | 2 | i | . | . | -22 | . | .
O=Cc1cn(-c2ccccc2)nc1-c1ccc2c(c1)OCCO2 | 3 | i | 1 | -1 | -88 | . | .
COc1ccc(CCOC(=O)c2ccc(N)c([N+](=O)[O-])c2)cc1 | 4 | i | -2 | 2 | 50 | 26 | 46
CC[C@H](CO)Nc1nc(Nc2cccc(Cl)c2)c2ncn(C(C)C)c2n1 | 3 | i | 1 | 0 | 92* | 74* | 66
CC(OC(=O)OC1CCCCC1)OC(=O)C1=C(CSc2nnnn2CCN(C)C)CS[C@@H]2[C@H](NC(=O)Cc3csc(N)n3)C(=O)N12 (some centres undefined) | . | . | -7 | . | . | . | .
Cc1ccc(-n2c(COc3ccccc3)nnc2SCC(=O)Nc2ccccc2-c2ccccc2)cc1 | . | . | -6 | . | . | . | .
C[C@H](O)[C@@H]1CN2CCc3ccc(-c4ccc5c(c4)OCO5)cc3[C@@H]2C[C@@H]1N(C)C(=O)Nc1ccccc1 | . | . | -3 | . | . | . | .
COc1cc(C(=O)COC(=O)c2cnc(C)cn2)ccc1OC(F)F | 0 | i | 4 | 1 | 18 | . | .
COC(=O)N1Cc2ccnnc2CC1c1ccccc1-c1ccc(F)cc1 (centres undefined) | . | . | 8 | -1 | . | . | .
CC(=O)c1ccc(NS(=O)(=O)c2ccc(CC(C)C)cc2)cc1 | -1 | i | -7 | 3 | 64 | 90* | 69
c1ccc(OCCNc2ccn3nc(-c4ccc(OCCN5CCOCC5)cc4)cc3n2)cc1 | . | . | -1 | 0 | -7 | . | .
c1ccc(CNc2nc(NCc3ccccc3)c3sccc3n2)cc1 | . | i | 0 | 0 | 63 | 74* | 61
Cc1ccccc1Cn1c(C)nc2ccccc21 | -2 | i | 5 | 0 | 62 | 93* | 82*
CCCCCCCCn1c(=O)c(C(=O)OC)c(N)c2ccccc21 | 2 | i | -5 | 0 | 58 | 85* | 50
COC(=O)c1cc(CSc2nnc(NC3CCCCC3)s2)oc1C | 1 | i | -5 | -1 | 58 | 60 | 58
